Experimental data reported in article PMC8163515 (Bioorganic chemistry, 2020).
Values after ≈ are worked out from the molar mass of the structure shown. “Also recorded” adds a separate entry of the source.

Legend:
log P = format: physicochemical
human recombinant ATX [1] = molecular target: T1, human recombinant ATX (Homo sapiens, UniProt Q13822); assay: ATX inhibition, hydrolysis of nucleotide substrate pNP-TMP; format: biochemical; conditions: 1 mM pNP-TMP, 4 nM human rATX
Summary of the method: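 Purified FLAG-tagged human ATX from the Sf9 baculovirus system was run with nucleotide substrate pNP-TMP in triplicate wells. Absorbance at 405 nm read every 2 min for 1 h; triplicate means recorded and percent activity derived from the 1 h point.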

human recombinant ATX [2] = molecular target: T1, human recombinant ATX; assay: ATX inhibition, hydrolysis of FRET substrate FS-3; format: biochemical; conditions: for Mechanism: FS-3 0 to 10 μM, inhibitor at 0, 0.5 × IC50 or 2 × IC50
Summary of the method: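 Human ATX, C-terminal FLAG-tagged, expressed in Sf9 cells by baculovirus and purified on anti-FLAG beads. Fluorescence (485/528 nm) read every 2 min for 1 h. Percent activity taken at 1 h; IC50 (±SD) interpolated from a variable-slope Hill fit.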

Water solubility = format: physicochemical
LPAR1 = LPAR1 (Homo sapiens, UniProt Q92633); assay: LPA1 receptor antagonism, calcium mobilization in LPA1 RH7777 cells; format: cell-based; conditions: for LPAR1 inhibitory activity: result in words
LPAR1, sequence (Q92633 whole entry, species assumed): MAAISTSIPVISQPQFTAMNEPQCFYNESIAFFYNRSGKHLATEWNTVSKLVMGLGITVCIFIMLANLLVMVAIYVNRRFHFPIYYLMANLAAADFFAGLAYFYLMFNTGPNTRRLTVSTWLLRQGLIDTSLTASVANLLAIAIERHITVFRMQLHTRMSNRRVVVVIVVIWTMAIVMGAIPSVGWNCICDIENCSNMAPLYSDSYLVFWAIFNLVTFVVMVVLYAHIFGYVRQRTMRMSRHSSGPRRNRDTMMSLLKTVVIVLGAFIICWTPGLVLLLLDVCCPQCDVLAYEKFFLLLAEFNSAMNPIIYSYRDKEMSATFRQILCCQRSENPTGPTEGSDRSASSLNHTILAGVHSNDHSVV
Summary of the method: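 Stably LPA1-overexpressing rat hepatoma RH7777 cells, kept in DMEM, 10% FBS, 2 mM L-glutamine, 250 μg/mL G418, 37 °C, 5% CO2. Plated at 5 × 10^4 cells/well on poly-L-lysine overnight, serum-deprived 4 h in Krebs buffer (pH 7.4), loaded 30 min with 4.5 μg/mL Fura-2AM. Compound dose range tested with and without LPA 18:1 at its EC50 concentration. Fluorescence 340/510 and 380/510 nm every 3.42 s for 70 s. Triplicate mean ratios normalized to LPA Emax; IC50 from variable-slope fit.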

[3] = IC50 (nM ± SD) vs FS-3, 1 μM FS-3, 4 nM human rATX, 1 h
[4] = Experimental pIC50, -log IC50, ATX enzyme inhibition
[5] = IC50 (nM) ATX enzyme, QSAR data set, compounds of this study

Row | SMILES | logP (log P) | pNP-TMP inhibition (human recombinant ATX [1]) | Mechanism (human recombinant ATX [2]) | IC50 (human recombinant ATX [2]; [3]) [nM] | solubility (Water solubility) [µg/mL] | LPAR1 inhibitory activity (LPAR1) | IC50 (human recombinant ATX [2]; [4]) [nM] | IC50 (human recombinant ATX [2]; [5]) [nM] | IC50 (LPAR1) [nM]
1 | CS(=O)(=O)N(c1cc(C(=O)Nc2cc(F)c(F)c(F)c2)c(Cl)cc1Cl)C1CCOCC1 [Compound 10, 2,4-dichloro-5-(N-(tetrahydro-2H-pyran-4-yl)-methylsulfonamido)-N-(3,4,5-trifluorophenyl)-benzamide] | 3.2 | none | Competitive | 220 ± 14.7 | > 100 | neither compound 10 nor compound 11 showed any LPAR1 inhibitory activity; also recorded: no LPAR1 inhibitory activity | – | – | –
2 | CS(=O)(=O)N(c1cc(C(=O)Nc2cc(F)c(Cl)c(F)c2)c(Cl)cc1Cl)C1CCOCC1 [Compound 11, 2,4-dichloro-N-(4-chloro-3,5-difluorophenyl)-5-(N-(tetrahydro-2H-pyran-4-yl)-methylsulfonamido)-benzamide] | 3.68 | none | Competitive | 219 ± 25.2 | > 100 | neither compound 10 nor compound 11 showed any LPAR1 inhibitory activity; also recorded: no LPAR1 inhibitory activity | 219 | 219 | –
3 | N#CC(c1ccc(F)c(C(=O)Nc2cc(F)c(F)c(F)c2)c1)N1CCOCC1 (stereo not drawn) [Compound 14, 5-(cyano(morpholino)methyl)-2-fluoro-N-(3,4,5-trifluorophenyl)-benzamide] | 2.91 | none | – | > 1000 | 50 (≈ 127 µM) | – | – | ≥ 1000 | > 1000
4 | O=C(Nc1cc(F)c(F)c(F)c1)c1cc(C(C(=O)O)N2CCOCC2)ccc1F (stereo not drawn) [Compound 15, 2-(4-fluoro-3-((3,4,5-trifluorophenyl)-carbamoyl)-phenyl)-2-morpholinoacetic acid] | 2.44 | none | – | > 1000 | > 100 | – | > 1000 | ≥ 1000 | > 1000
